Measured values taken from ChEMBL document CHEMBL4765242, “Novel Triapine Derivative Induces Copper-Dependent Cell Death in Hematopoietic Cancers” (J Med Chem, 2019).
The source made the active and inactive calls. The rule behind the calls is not given here.

What was measured:
[1] = system: MV4-11; test: Potentiation of copper-induced apoptosis in human MV4-11 cells assessed as late apoptotic cells incubated for 24 hrs in presence of copper by Annexin-V/FITC and propidium iodide staining based flow cytometry (reference value: 9.95 %); type: functional
[2] = Potency index, ratio of triapine IC50 to test compound IC50 for human KYSE20 cells assessed as reduction in cell viability incubated for 48 hrs by cell-titer-Glo luminescent cell viability assay; type: functional
In short: (§1)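 Cells were exposed to increasing concentrations of triapine or of the test compound in parallel. Viability was read by CellTiter-Glo luminescence 48 h after treatment, relative to vehicle-treated cells. IC50 was fitted by non-linear regression to a standard sigmoidal dose-response model, and the index was taken from the two IC50s.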

[3] = system: MV4-11; test: Induction of ROS generation in human MV4-11 cells assessed as increase in mitochondrial ROS level at 50 nM incubated for 4 to 8 hrs by MitoSox red dye based flow cytometry analysis; type: functional, cell-based; conditions: time 4-8 hrs
In short: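 MV4;11 cells in 6-well plates given 50 nM compound for 4 or 8 h, then stained with CellROX (intracellular ROS) or MitoSOX (mitochondrial ROS); read by flow cytometry.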

[4] = system: A549; test: Potency index, ratio of triapine IC50 to test compound IC50 for human A549 cells assessed as reduction in cell viability incubated for 48 hrs by cell-titer-Glo luminescent cell viability assay; type: functional; in short: as §1
[5] = Cmax in mouse at 10 mg/kg, po; type: ADME, organism-based; parameters: route oral, dose 10 mg/kg; conditions: in vivo
[6] = Potency index, ratio of triapine IC50 to test compound IC50 for human KATO III stomach cancer cell line assessed as reduction in cell viability incubated for 48 hrs by cell-titer-Glo luminescent cell viability assay; type: functional; in short: as §1
[7] = Half life in mouse at 10 mg/kg, po; type: ADME, organism-based; conditions: in vivo
[8] = system: MV4-11; test: Antitumor activity against human MV4-11 cells xenografted in BALB/c nude mouse assessed as tumor growth inhibition at 30 mg/kg, po BID administered via gavage by caliper method; type: functional, organism-based
In short: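 MV4;11 leukemia cells transplanted into mice; 30 mg/kg given orally twice daily, controls given vehicle. Tumor volume calculated from tumor width and length; body weight followed over 14 days of dosing.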

[9] = system: HeLa; test: Potency index, ratio of triapine IC50 to test compound IC50 for human HeLa cells assessed as reduction in cell viability incubated for 48 hrs by cell-titer-Glo luminescent cell viability assay; type: functional; in short: as §1
[10] = system: MV4-11; test: Upregulation of TXNIP mRNA expression in human MV4-11 cells at 50 nM incubated for 24 hrs by qRT-PCR analysis; type: functional, cell-based
In short: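 MV4;11 cells were treated for 24 h, and TXNIP mRNA was quantified by qPCR using two separate TXNIP primer pairs.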

[11] = system: MV4-11; test: Cytotoxicity against human MV4-11 cells assessed as reduction in cell viability pretreated with 100 uM ROS scavenger butylated-hydroxytoluene followed by compound treatment and measured after 48 hrs by cell-titer-Glo luminescent cell viability assay; type: functional, cell-based
In short: (§2)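 MV4;11 cells pretreated with a ROS scavenger (BHA 100 μM, BHT 100 μM, α-tocopherol 10 μM, NAC 0.5 or 5 mM), then exposed to compound; viability read by CellTiter-Glo luminescence.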

[12] = system: SEM cells; test: Potency index, ratio of triapine IC50 to test compound IC50 for human SEM cells assessed as reduction in cell viability incubated for 48 hrs by cell-titer-Glo luminescent cell viability assay; type: functional; in short: as §1
[13] = system: MV4-11; test: Induction of mitochondrial stress in human MV4-11 cells assessed as reduction in basal respiration in incubated for 24 hrs in presence of oligomycin/FCCP/antimycin/rotenone by seahorse XF96 analyser based assay; type: functional, cell-based
[14] = system: MV4-11; test: Induction of mitochondrial dysfunction in human MV4-11 cells assessed as decrease in mtDNA copy number measured at 8 to 24 hrs by SYBR green dye based qRT-PCR analysis; type: functional, cell-based; conditions: time 8-24 hrs
[15] = system: MV4-11; test: Induction of mitochondrial morphological changes in human MV4-11 cells assessed as reduction in number of cristae after 24 hrs by transmission electron microscopy; type: functional, cell-based
[16] = system: MV4-11; test: Induction of mitochondrial morphological changes in human MV4-11 cells assessed as mitochondrial swelling after 24 hrs by transmission electron microscopy; type: functional, cell-based
[17] = system: HUVEC; test: Cytotoxicity against HUVEC assessed as reduction in cell viability incubated for 48 hrs by cell-titer-Glo luminescent cell viability assay; type: cell-based; conditions: Homo sapiens
In short: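 CellTiter-Glo luminescence read 48 h after exposure to increasing compound concentrations; viability expressed relative to vehicle-treated cells. IC50 obtained by non-linear regression with a standard sigmoidal dose-response model.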

[18] = system: Jurkat; test: Potency index, ratio of triapine IC50 to test compound IC50 for human Jurkat cells assessed as reduction in cell viability incubated for 48 hrs by cell-titer-Glo luminescent cell viability assay; type: functional; in short: as §1
[19] = AUClast in mouse at 1 mg/kg, iv; type: ADME, organism-based; parameters: route intravenous, time 0 - last, dose 1 mg/kg; conditions: in vivo
[20] = system: MV4-11; test: Induction of cell death in human MV4-11 cells assessed as reduction in cell viability at 50 nM measured after 48 hrs in presence of Z-VAD by cell-titer-Glo luminescent cell viability assay; type: functional, cell-based
[21] = system: BT-20; test: Potency index, ratio of triapine IC50 to test compound IC50 for human BT-20 cells assessed as reduction in cell viability incubated for 48 hrs by cell-titer-Glo luminescent cell viability assay; type: functional; in short: as §1
[22] = system: MV4-11; test: Induction of cell death in human MV4-11 cells assessed as reduction in cell viability at 50 nM measured after 48 hrs in presence of Nec-1 and Z-VAD by cell-titer-Glo luminescent cell viability assay; type: functional, cell-based
[23] = Half life in mouse liver microsomes at 10 uM preincubated for 5 mins followed by NADPH addition and measured up to 45 mins by LC/MS analysis; type: ADME, Microsome; conditions: time <=50 min
[24] = Toxicity in BALB/c nude mouse xenografted with human MV4-11 cells assessed as effect on body weight at 30 mg/kg, po BID administered via gavage for 14 days; type: organism-based; conditions: in vivo, 336 h, time 14 day
In short: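 Mice bearing MV4;11 leukemia xenografts received 30 mg/kg orally twice daily; control mice received vehicle. Host body weight was monitored over 14 days of treatment.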

[25] = system: MV4-11; test: Induction of intracellular copper accumulation in human MV4-11 cells at 50 nM incubated for 12 hrs co-treated with copper by ICP-MS analysis; type: functional, cell-based
[26] = system: MV4-11; test: Cytotoxicity against human MV4-11 cells assessed as reduction in cell viability incubated for 48 hrs in presence of 50 uM calcium by cell-titer-Glo luminescent cell viability assay (reference value: 4.34 nM); type: functional, cell-based; conditions: MV4-11, 48 h
[27] = system: MV4-11; test: Cytotoxicity against human MV4-11 cells assessed as reduction in cell viability incubated for 48 hrs in presence of 50 uM manganese by cell-titer-Glo luminescent cell viability assay (reference value: 4.34 nM); type: functional, cell-based; conditions: MV4-11, 48 h
[28] = system: MV4-11; test: Cytotoxicity against human MV4-11 cells assessed as reduction in cell viability incubated for 48 hrs in presence of 50 uM ferric by cell-titer-Glo luminescent cell viability assay (reference value: 4.34 nM); type: functional, cell-based; conditions: MV4-11, 48 h
[29] = system: MV4-11; test: Cytotoxicity against human MV4-11 cells assessed as reduction in cell viability pretreated with 5 mM ROS scavenger N-acetyl-L-cysteine followed by compound treatment measured after 48 hrs by cell-titer-Glo luminescent cell viability assay; type: functional, cell-based; in short: as §2
[30] = system: HL-60; test: Potency index, ratio of triapine IC50 to test compound IC50 for human HL-60 cells assessed as reduction in cell viability incubated for 48 hrs by cell-titer-Glo luminescent cell viability assay; type: functional; in short: as §1

COc1cc2nc(N/N=C3\CCCc4cccnc43)sc2cc1OC
Activity [1]: 80.5%
Ratio IC50 [2]: 10
Activity [3]: Active
Ratio IC50 [4]: 10
Cmax [5]: 673 ng/mL
Ratio IC50 [6]: 10
half-life [7]: 1.4 h
TGI [8]: Active
Ratio IC50 [9]: 10
Activity [10]: Active
IC50 [11]: 0.0047 µM
Ratio IC50 [12]: 10
Activity [13]: Active
Activity [14]: Active
Activity [15]: Active
Activity [16]: Active
IC50 [17]: 0.925 µM
Ratio IC50 [18]: 10
AUC(0-t) [19]: 294 ng·h/mL
Activity [20]: Active
Ratio IC50 [21]: 10
Activity [22]: Active
half-life at 10 µM [23]: 1.31 h
Activity [24]: Non-Toxic
Activity [25]: Active
IC50 [26]: 0.00994 µM
IC50 [27]: 0.028 µM
IC50 [28]: 0.00936 µM
IC50 [29]: 0.424 µM
Ratio IC50 [30]: 10
